In ChEMBL document CHEMBL2062366, “Synthesis and biological evaluation of purpurealidin E-derived marine sponge metabolites: aplysamine-2, aplyzanzine A, and suberedamines A and B” (2012):
Values after ≈ are worked out from the molar mass of the structure shown. Active and inactive are the calls of the source. The rule behind the calls is not given here.

Legend:
Format in all cases: functional
[1] = system: Mycobacterium tuberculosis; assay: Antimycobacterial activity against Mycobacterium tuberculosis H37Rv after 2 weeks by spot culture growth inhibition assay
Outline: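 H37Rv grown as standing culture in 7H9 + 10% ADC + 0.05% Tween-80 to McFarland 1, checked for contamination on blood agar. Culture diluted to 10³ cfu/mL; 10 μL spotted onto 7H10 agar + 10% OADC with compound, 37 °C, 2 weeks. Controls: DMSO (negative), isoniazid (positive). MIC = lowest concentration with no growth.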

[2] = Growth inhibition of human NCI60 cells after 48 hrs by sulforhodamine B assay; conditions: NCI60, 48 h
Outline: (§1)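 Run at the NCI Developmental Therapeutics Program under the standard DTP NCI60 protocol. Total cell protein was measured by sulforhodamine B staining at time 0 and after 48 h exposure. GI50, the concentration giving a 50% reduction of growth, was estimated from dose–response curves.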

Bacillus subtilis = assay: Antibacterial activity against Bacillus subtilis NCTC 9372 after 24 hrs; conditions: NCTC 9372, 24 h
Outline: (§2)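 Agar dilution in Isosensitest agar at final compound levels of 128–1 μg/mL, from 10 mg/mL DMSO stocks. Solvent-only control plates covered the same DMSO range. Strains were pre-grown overnight on Columbia agar at 37 °C and multipoint-inoculated at 10 000 cfu/spot. Plates were read after 24 h at 37 °C. MIC was taken as the lowest concentration giving no visible growth, with tests repeated on a separate occasion.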

[3] = system: Staphylococcus epidermidis; assay: Antibacterial activity against Staphylococcus epidermidis NCTC 11047 after 24 hrs; conditions: NCTC 11047, 24 h; outline: as §2
Escherichia coli = assay: Antibacterial activity against Escherichia coli NCTC 10418 after 24 hrs; conditions: NCTC 10418, 24 h; outline: as §2
Enterococcus faecalis = assay: Antibacterial activity against Enterococcus faecalis NCTC 775 after 24 hrs; conditions: NCTC 775, 24 h; outline: as §2
Enterococcus faecium = assay: Antibacterial activity against Enterococcus faecium NCTC 7171 after 24 hrs; conditions: NCTC 7171, 24 h; outline: as §2
Listeria monocytogenes = assay: Antibacterial activity against Listeria monocytogenes NCTC 11994 after 24 hrs; conditions: NCTC 11994, 24 h; outline: as §2
Staphylococcus aureus [4] = assay: Antibacterial activity against Staphylococcus aureus NCTC 6571 after 24 hrs; conditions: NCTC 6571, 24 h
Outline: (§3)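 Agar dilution on Isosensitest agar with final 128−1 μg/mL compound from DMSO solution; DMSO-only control plates. Strains pre-grown overnight on Columbia agar at 37 °C, suspended in sterile water, diluted to give 10 000 cfu per spot. Incubated 37 °C, 24 h. MIC = lowest concentration completely inhibiting visible growth; repeated on a separate occasion.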

Staphylococcus aureus [5] = assay: Antibacterial activity against methicillin-resistant Staphylococcus aureus NCTC 11939 after 24 hrs; conditions: NCTC 11939, 24 h; outline: as §3
Streptococcus pyogenes = assay: Antibacterial activity against Streptococcus pyogenes NCTC 8306 after 24 hrs; conditions: NCTC 8306, 24 h; outline: as §2
Candida albicans = assay: Antifungal activity against Candida albicans ATCC 90028 after 24 hrs; conditions: ATCC 90028, 24 h; outline: as §2
Nakaseomyces glabratus = assay: Antifungal activity against Candida glabrata NCPF 9725 after 24 hrs; conditions: NCPF 9725, 24 h; outline: as §2
K562 = assay: Growth inhibition of human K562 cells after 48 hrs by sulforhodamine B assay; conditions: K562, 48 h, pooled result: one value given for 6 cell lines, strains, targets or settings; outline: as §1

In the case of `CN[C@@H](Cc1ccc(OC)c(Br)c1)C(=O)NCCc1cc(Br)c(OCCCN(C)C)c(Br)c1` [SUBEREDAMINE B], the MIC ([1]; 336 h) was 40 µg/mL (≈ 61.5 µM), the GI50 ([2]; read-out: GI50) was 5.47 µM and the GI50 ([2]; read-out: pGI50 (converted)) was 4.79 µM.

`COc1ccc(C[C@H](N)C(=O)NCCc2cc(Br)c(OCCCN(C)C)c(Br)c2)cc1Br` [SUBEREDAMINE A] gave an MIC (Bacillus subtilis) of 64 µg/mL (≈ 101 µM), an MIC [3] of 64 µg/mL (≈ 101 µM) and an MIC ([1]; 336 h) of 50 µg/mL (≈ 78.6 µM).

Work on `COc1c(Br)cc(C[C@@H](C(=O)NCCc2cc(Br)c(OCCCN(C)C)c(Br)c2)N(C)C)cc1Br` [APLYZANZINE A] yielded an MIC (Escherichia coli) of 32 µg/mL (≈ 43.1 µM), an MIC (Bacillus subtilis) of 16 µg/mL (≈ 21.5 µM) and an MIC (Enterococcus faecalis) of 32 µg/mL (≈ 43.1 µM). It also gave an MIC (Enterococcus faecium) of 32 µg/mL (≈ 43.1 µM), an MIC (Listeria monocytogenes) of 32 µg/mL (≈ 43.1 µM) and an MIC [3] of 16 µg/mL (≈ 21.5 µM). It also gave an MIC (Staphylococcus aureus [4]) of 32 µg/mL (≈ 43.1 µM), an MIC (Staphylococcus aureus [5]) of 32 µg/mL (≈ 43.1 µM) and an MIC (Streptococcus pyogenes) of 16 µg/mL (≈ 21.5 µM). For the same compound, the MIC (Candida albicans) was 64 µg/mL (≈ 86.1 µM), the MIC (Nakaseomyces glabratus) was 64 µg/mL (≈ 86.1 µM) and the MIC ([1]; 336 h) was 25 µg/mL (≈ 33.6 µM).

`CN[C@@H](Cc1cc(Br)c(OC)c(Br)c1)C(=O)NCCc1cc(Br)c(OCCCN(C)C)c(Br)c1` gave a GI50 (K562; read-out: GI50) of 2.17 µM and a GI50 (K562; read-out: pGI50 (converted)) of 4.79 µM.

In the case of `CN(C)CCCOc1c(Br)cc(CCN)cc1Br`, the MIC [1] was “inactive”.

Work on `CNC(Cc1cc(Br)c(OC)c(Br)c1)C(=O)NCCCOc1c(Br)cc(CCN(C)C)cc1Br.Cl` (centres undefined) [ANOMOIAN A] yielded an MIC (Escherichia coli) of 64 µg/mL, an MIC (Bacillus subtilis) of 32 µg/mL and an MIC (Enterococcus faecium) of 64 µg/mL. For the same compound, the MIC (Listeria monocytogenes) was 64 µg/mL, the MIC [3] was 64 µg/mL and the MIC (Staphylococcus aureus [4]) was 64 µg/mL. For the same compound, the MIC (Staphylococcus aureus [5]) was 64 µg/mL, the MIC (Streptococcus pyogenes) was 64 µg/mL and the MIC ([1]; 336 h) was 25 µg/mL.

For `COc1ccc(C/C(=N\O)C(=O)NCCc2cc(Br)c(OCCCN(C)C)c(Br)c2)cc1Br`, the MIC (Bacillus subtilis) was 32 µg/mL (≈ 49.2 µM), the MIC (Enterococcus faecalis) was 64 µg/mL (≈ 98.4 µM) and the MIC (Enterococcus faecium) was 64 µg/mL (≈ 98.4 µM). It also gave an MIC (Listeria monocytogenes) of 64 µg/mL (≈ 98.4 µM), an MIC [3] of 64 µg/mL (≈ 98.4 µM) and an MIC (Staphylococcus aureus [4]) of 32 µg/mL (≈ 49.2 µM). For the same compound, the MIC (Staphylococcus aureus [5]) was 64 µg/mL (≈ 98.4 µM), the MIC (Streptococcus pyogenes) was 32 µg/mL (≈ 49.2 µM) and the MIC ([1]; 336 h) was 25 µg/mL (≈ 38.4 µM).
